Measured values reported in ChEMBL document CHEMBL1122522, “Conformationally restricted retinoids” (1984).
Blank lines part the entries; values can stand above or below the molecule they belong to.

Assays:
Cricetinae gen. sp. [1] = test: Activity of compound the was expressed as ratio of active hamster tracheal organ cultures(TOC) to the total cultures at 10e-8 M concentration; 2/7; type: functional, Cricetulus griseus, Trachea
Outline: (§1)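 Tracheal organ cultures came from vitamin A-deficient hamsters. Each culture was scored for reversal of keratinization and reported as active cultures out of total cultures at each retinoid concentration tested (10⁻⁸ to 10⁻¹² M). The protocol followed earlier published methods.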

Cricetinae gen. sp. [2] = test: Activity of compound the was expressed as ratio of active hamster tracheal organ cultures(TOC) to the total cultures at 10e-10 M concentration; 1/7; type: functional, Cricetulus griseus, Trachea; outline: as §1
Cricetinae gen. sp. [3] = test: Activity of compound the was expressed as ratio of active hamster tracheal organ cultures(TOC) to the total cultures at 10e-9 M concentration; 1/7; type: functional, Cricetulus griseus, Trachea; outline: as §1
[4] = target: T1, Ornithine decarboxylase (Mus musculus) (UniProt P00860); test: Inhibition of the induction of ornithine decarboxylase in mouse epidermis by the tumor promoter 12-O-tetradecanoylphorbol-13-acetate (ODC) at dose 17 nmol; Inhibition not significant
T1 sequence (whole entry): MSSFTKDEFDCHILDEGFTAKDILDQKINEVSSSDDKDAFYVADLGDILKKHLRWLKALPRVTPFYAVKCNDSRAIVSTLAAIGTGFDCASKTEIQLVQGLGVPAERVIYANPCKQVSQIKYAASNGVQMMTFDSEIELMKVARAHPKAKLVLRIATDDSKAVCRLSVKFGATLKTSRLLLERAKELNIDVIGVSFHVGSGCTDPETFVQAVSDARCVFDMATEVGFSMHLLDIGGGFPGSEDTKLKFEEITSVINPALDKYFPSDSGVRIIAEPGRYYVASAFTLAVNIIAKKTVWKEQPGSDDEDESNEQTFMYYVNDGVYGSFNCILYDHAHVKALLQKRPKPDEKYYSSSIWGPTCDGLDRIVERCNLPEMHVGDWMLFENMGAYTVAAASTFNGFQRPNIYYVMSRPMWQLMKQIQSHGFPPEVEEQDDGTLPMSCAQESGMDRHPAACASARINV

[5] = target: T1, Ornithine decarboxylase (Mus musculus); test: Inhibition of the induction of ornithine decarboxylase in mouse epidermis by the tumor promoter 12-O-tetradecanoylphorbol-13-acetate (ODC) at dose 1.7 nmol; Inhibition not significant
Cricetinae gen. sp. [6] = test: Molarity required to effect reversal of keratinization in 50% of cultures.; type: functional, Cricetulus griseus
[7] = target: T1, Ornithine decarboxylase (Mus musculus); test: Inhibition of the induction of ornithine decarboxylase in mouse epidermis by the tumor promoter 12-O-tetradecanoylphorbol-13-acetate (ODC) at dose 1.7 nmol
Cricetinae gen. sp. [8] = test: Activity of compound the was expressed as ratio of active hamster tracheal organ cultures(TOC) to the total cultures at 10e-8 M concentration; type: functional, Cricetulus griseus, Trachea; outline: as §1
[9] = target: T1, Ornithine decarboxylase (Mus musculus); test: Inhibition of the induction of ornithine decarboxylase in mouse epidermis by the tumor promoter 12-O-tetradecanoylphorbol-13-acetate (ODC) at dose 17 nmol
Cricetinae gen. sp. [10] = test: Activity of compound the was expressed as ratio of active hamster tracheal organ cultures(TOC) to the total cultures at 10e-10 M concentration; type: functional, Cricetulus griseus, Trachea; outline: as §1
Cricetinae gen. sp. [11] = test: Activity of compound the was expressed as ratio of active hamster tracheal organ cultures(TOC) to the total cultures at 10e-9 M concentration; type: functional, Cricetulus griseus, Trachea; outline: as §1
Cricetinae gen. sp. [12] = test: Activity of compound the was expressed as ratio of active hamster tracheal organ cultures(TOC) to the total cultures at 10e-9 M concentration; 1/5; type: functional, Cricetulus griseus, Trachea; outline: as §1
Cricetinae gen. sp. [13] = test: Activity of compound the was expressed as ratio of active hamster tracheal organ cultures(TOC) to the total cultures at 10e-8 M concentration; 1/5; type: functional, Cricetulus griseus, Trachea; outline: as §1
[14] = Percent survivors at dose 100 umol/kg day; type: functional, Mus musculus
Outline: (§2)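 Adult female Swiss mice (20–25 g) had chow and water ad libitum. The retinoid was homogenized as a suspension in aqueous 8% Cremophor EL plus 10% propylene glycol. It was given ip as 10 weekday injections over 14 days. Controls received vehicle alone. Survivors were weighed on days 1, 5, 10 and 15, and dates of death were recorded. Survival was scored at days 8 and 15.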

Cricetinae gen. sp. [15] = test: Activity of compound the was expressed as ratio of active hamster tracheal organ cultures(TOC) to the total cultures at 10e-8 M concentration; 7/7; type: functional, Cricetulus griseus, Trachea; details: at 0.01 µM
[16] = Mortality range in days at dose 200 umol/kg day; type: functional, Mus musculus; outline: as §2
[17] = Mortality range in days at dose 600 umol/kg day; 7-10; type: functional, Mus musculus; outline: as §2
Cricetinae gen. sp. [18] = test: Activity of compound the was expressed as ratio of active hamster tracheal organ cultures(TOC) to the total cultures at 10e-10 M concentration; 4/13; type: functional, Cricetulus griseus, Trachea; outline: as §1
[19] = Percent survivors at dose 200 umol/kg day; type: functional, Mus musculus; outline: as §2
Mus musculus [20] = species: Mus musculus; test: Tested for relative activity in a 20-week anti-papilloma experiment in female CD-1 mice at dose 17 nmol; type: functional
Outline: (§3)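 Female Charles River CD-1 mice, 8 weeks old, in random groups of 25–30, were shaved 2 days before initiation with 200 nmol DMBA in acetone on the back. From 2 weeks on, 8.5 nmol TPA was applied twice weekly for 20 weeks. Retinoid in 0.2 mL acetone, or acetone alone for controls, was given 1 h before each TPA dose. Papillomas were counted weekly, and mean papillomas per mouse were compared with controls at 20 weeks.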

[21] = Mortality range in days at dose 300 umol/kg day; 12-15; type: functional, Mus musculus; outline: as §2
Mus musculus [22] = species: Mus musculus; test: Tested for relative activity in a 20-week anti-papilloma experiment in female CD-1 mice at dose 170 nmol; type: functional; outline: as §3
Mus musculus [23] = species: Mus musculus; test: Percent decrease in average number of papillomas at dose 17 nmol; type: functional; outline: as §3
[24] = Percent survivors at dose 300 umol/kg day; type: functional, Mus musculus; outline: as §2
[25] = Percent survivors at dose 600 umol/kg day; type: functional, Mus musculus; outline: as §2
Mus musculus [26] = species: Mus musculus; test: Percent decrease in average number of papillomas at dose 170 nmol; type: functional; outline: as §3
[27] = Percent survivors at dose 30 umol/kg day; type: functional, Mus musculus; outline: as §2
Cricetinae gen. sp. [28] = test: Activity of compound the was expressed as ratio of active hamster tracheal organ cultures(TOC) to the total cultures at 10e-9 M concentration; 7/7; type: functional, Cricetulus griseus, Trachea; outline: as §1
Mus musculus [29] = species: Mus musculus; test: Tested for percentage of mice with papillomas in a 20-week anti-papilloma experiment in female CD-1 mice at dose 170 nmol
[30] = Mortality range in days at dose 300 umol/kg day; 10-14; type: functional, Mus musculus; outline: as §2
[31] = Percent survivors at dose 33 umol/kg day; type: functional, Mus musculus; outline: as §2
[32] = Percent survivors at dose 67 umol/kg day; type: functional, Mus musculus; outline: as §2
[33] = Mortality range in days at dose 600 umol/kg day; 7-13; type: functional, Mus musculus; outline: as §2
Mus musculus [34] = species: Mus musculus; test: Percent decrease in average number of papillomas at dose 1.7 nmol *-p<0.01; type: functional; outline: as §3
Mus musculus [35] = species: Mus musculus; test: Percent decrease in average number of papillomas at dose 170 nmol *-p<0.001; type: functional; outline: as §3
Cricetinae gen. sp. [36] = test: Activity of compound the was expressed as ratio of active hamster tracheal organ cultures(TOC) to the total cultures at 10e-12 M concentration; 3/19; type: functional, Cricetulus griseus, Trachea; outline: as §1
[37] = Mortality range in days at dose 200 umol/kg day; 14-15; type: functional, Mus musculus; outline: as §2
Mus musculus [38] = species: Mus musculus; test: Tested for relative activity in a 20-week anti-papilloma experiment in female CD-1 mice at dose 1.7 nmol; type: functional; outline: as §3
Mus musculus [39] = species: Mus musculus; test: Percent decrease in average number of papillomas at dose 17 nmol *-p<0.001; type: functional; outline: as §3
Cricetinae gen. sp. [40] = test: Activity of compound the was expressed as ratio of active hamster tracheal organ cultures(TOC) to the total cultures at 10e-10 M concentration; 18/19; type: functional, Cricetulus griseus, Trachea; outline: as §1
Cricetinae gen. sp. [41] = test: Activity of compound the was expressed as ratio of active hamster tracheal organ cultures(TOC) to the total cultures at 10e-11 M concentration; 10/20; type: functional, Cricetulus griseus, Trachea; outline: as §1

Structure (SMILES): CC1=C(/C=C/c2ccc(/C(C)=C/C(=O)O)cc2)C(C)(C)CCC1
Activity (Cricetinae gen. sp. [12]): 1%
Activity (Cricetinae gen. sp. [13]): 1%
ED50 (Cricetinae gen. sp. [6]): >1e-08

Structure (SMILES): C/C(=C\c1ccc(C(=O)O)cc1)c1ccc2c(c1)C(C)(C)CCO2
Survivors at day 8 [14]: 100%
Survivors at day 15 [14]: 100%
Activity (Cricetinae gen. sp. [15]): 7%
Mortality range [16]: 14 days
inhibition [9]: 81%
Mortality range [17]: 10 days
Activity (Cricetinae gen. sp. [18]): 4%
Survivors at day 8 [19]: 100%
Survivors at day 15 [19]: 90%
Activity (Mus musculus [20]): 53%
Mortality range [21]: 15 days
Activity (Mus musculus [22]): 38%
Decrease (Mus musculus [23]): 75%
ED50 (Cricetinae gen. sp. [6]): 2e-10
Survivors at day 8 [24]: 100%
Survivors at day 15 [24]: 50%
Survivors at day 8 [25]: 70%
Survivors at day 15 [25]: 0%
inhibition [7]: 42%
Decrease (Mus musculus [26]): 94%
Survivors at day 8 [27]: 100%
Activity (Cricetinae gen. sp. [28]): 100%

Structure (SMILES): CC1=C(/C=C/C(C)=C/C=C/C(C)=C/C(=O)O)C(C)(C)CCC1 [TRETINOIN]
Survivors at day 8 [14]: 100%
Survivors at day 15 [14]: 100%
mice with papillomas % (Mus musculus [29]): 40%
Mortality range [30]: 14 days
Survivors at day 8 [31]: 100%
Survivors at day 15 [31]: 100%
Survivors at day 8 [32]: 100%
Survivors at day 15 [32]: 100%
Mortality range [33]: 13 days
Survivors at day 8 [19]: 100%
Survivors at day 15 [19]: 63%
Decrease (Mus musculus [34]): 56.2%
Activity (Mus musculus [20]): 47%
Decrease (Mus musculus [35]): 89.6%
Activity (Cricetinae gen. sp. [36]): 3%
ED50 (Cricetinae gen. sp. [6]): 1e-11
Mortality range [37]: 15 days
Survivors at day 8 [24]: 100%
Survivors at day 15 [24]: 0%
Activity (Mus musculus [38]): 69%
Survivors at day 8 [25]: 95%
Survivors at day 15 [25]: 0%
Decrease (Mus musculus [39]): 74.1%
Activity (Cricetinae gen. sp. [40]): 18%
Activity (Cricetinae gen. sp. [41]): 10%

Continued, in another order:

inhibition [4]: 23%
inhibition [5]: 9%
Structure (SMILES): CC1=C(c2ccc(/C=C/C(C)=C/C(=O)O)c(C)c2)C(C)(C)CCC1
Activity (Cricetinae gen. sp. [1]): 2%
Activity (Cricetinae gen. sp. [2]): 1%
Activity (Cricetinae gen. sp. [3]): 1%
ED50 (Cricetinae gen. sp. [6]): >1e-08

inhibition [7]: 77%
Structure (SMILES): CC1=C(/C=C/C(C)=C/c2ccc(C(=O)O)cc2)C(C)(C)CCC1
ED50 (Cricetinae gen. sp. [6]): 3e-10

inhibition [9]: 55%
inhibition [7]: 34%
Structure (SMILES): CC1=C(c2ccc(-c3ccc(C(=O)O)cc3)cc2)C(C)(C)CCC1
Activity (Cricetinae gen. sp. [8]): 7%
Activity (Cricetinae gen. sp. [10]): 2%
ED50 (Cricetinae gen. sp. [6]): 3e-09
Activity (Cricetinae gen. sp. [11]): 2%
